ChEMBL document CHEMBL1148717, “Design, synthesis, and biological evaluation of Plasmodium falciparum lactate dehydrogenase inhibitors” (J Med Chem, 2007)
pIC50: −log10 of the molar value.

Tests used:
Lactate dehydrogenase = Lactate dehydrogenase (Plasmodium falciparum, UniProt Q0PJ46); assay: Inhibition of Plasmodium falciparum LDH; settings: for pIC50: read-out: IC50
Summary of the method: (§1)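 Recombinant P. falciparum LDH and MDH, bovine heart LDH, and porcine heart mitochondrial and cytosolic MDH were each assayed in 50 mM potassium phosphate (pH 7.0) with 200 µM pyruvate. Reactions were started with 250 µM NADH, and the fall in A340 was followed for 5 min at 25 °C. Compounds were first screened at 50 and 100 µg/mL. Those giving over 50% inhibition at 50 µg/mL were retested for IC50.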

Malate dehydrogenase = target: T1, Malate dehydrogenase (Plasmodium falciparum, UniProt Q6VVP7); assay: Inhibition of Plasmodium falciparum MDH; settings: for pIC50: read-out: IC50; summary of the method: as §1
T1 sequence (Q6VVP7 whole entry): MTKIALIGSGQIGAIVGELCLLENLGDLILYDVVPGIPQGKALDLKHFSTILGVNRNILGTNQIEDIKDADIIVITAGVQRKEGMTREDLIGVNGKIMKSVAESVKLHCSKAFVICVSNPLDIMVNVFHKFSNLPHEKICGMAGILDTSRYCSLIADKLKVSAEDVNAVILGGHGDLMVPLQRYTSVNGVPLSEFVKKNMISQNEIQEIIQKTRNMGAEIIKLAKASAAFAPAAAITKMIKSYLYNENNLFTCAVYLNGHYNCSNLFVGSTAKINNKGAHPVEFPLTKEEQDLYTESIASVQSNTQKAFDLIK

[1] = target: T2, Malate dehydrogenase, cytoplasmic (Sus scrofa, UniProt P11708); assay: Inhibition of pig cytosolic MDH; settings: for pIC50: read-out: IC50; summary of the method: as §1
T2 sequence (P11708 whole entry): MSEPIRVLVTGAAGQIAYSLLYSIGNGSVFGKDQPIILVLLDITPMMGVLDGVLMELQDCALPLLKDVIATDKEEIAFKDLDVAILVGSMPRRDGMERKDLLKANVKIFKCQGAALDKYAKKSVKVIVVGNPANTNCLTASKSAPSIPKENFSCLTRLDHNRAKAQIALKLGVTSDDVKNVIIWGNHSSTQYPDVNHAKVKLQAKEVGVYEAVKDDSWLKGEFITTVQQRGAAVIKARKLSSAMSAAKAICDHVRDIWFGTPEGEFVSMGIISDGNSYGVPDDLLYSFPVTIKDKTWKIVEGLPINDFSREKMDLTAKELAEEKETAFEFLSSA

[2] = target: T3, Malate dehydrogenase, mitochondrial (Sus scrofa, UniProt P00346); assay: Inhibition of pig heart mitochondrial MDH; summary of the method: as §1
T3 sequence (P00346 whole entry): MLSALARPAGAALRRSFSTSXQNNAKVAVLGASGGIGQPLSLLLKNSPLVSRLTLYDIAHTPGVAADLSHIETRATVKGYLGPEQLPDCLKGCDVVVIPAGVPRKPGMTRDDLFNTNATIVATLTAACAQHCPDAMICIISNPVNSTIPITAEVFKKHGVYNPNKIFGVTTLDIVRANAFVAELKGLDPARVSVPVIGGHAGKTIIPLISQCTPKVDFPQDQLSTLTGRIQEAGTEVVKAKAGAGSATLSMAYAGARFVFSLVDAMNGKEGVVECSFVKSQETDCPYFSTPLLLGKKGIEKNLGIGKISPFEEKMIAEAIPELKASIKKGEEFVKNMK

[3] = Inhibition of bovine heart LDH; parameters: species or system Bos taurus; settings: for pIC50: read-out: IC50
[4] = Selectivity for Plasmodium falciparum LDH over bovine heart LDH

Chain of Lactate dehydrogenase (Q0PJ46 whole entry): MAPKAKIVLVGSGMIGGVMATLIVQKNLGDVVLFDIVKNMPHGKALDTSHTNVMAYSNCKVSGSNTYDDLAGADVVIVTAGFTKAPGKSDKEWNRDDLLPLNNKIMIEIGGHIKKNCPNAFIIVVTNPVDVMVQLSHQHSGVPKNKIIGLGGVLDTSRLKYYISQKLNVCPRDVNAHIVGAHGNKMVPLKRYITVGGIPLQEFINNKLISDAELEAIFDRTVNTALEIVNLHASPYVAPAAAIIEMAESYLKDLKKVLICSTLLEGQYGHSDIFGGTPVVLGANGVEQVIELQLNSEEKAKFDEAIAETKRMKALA

Q: Which results are given for `O=C(O)C(=O)Nc1ccc(CCOc2cc(O)c3c(=O)cc(C(=O)O)oc3c2)cc1`?
A: pIC50 (Lactate dehydrogenase): < 3.62; pIC50 (Malate dehydrogenase): < 3.62; IC50 [1]: Not Active; pIC50 [2]: 4.01

Q: With `COc1cc(COc2cc(O)c3c(=O)cc(C(=O)O)oc3c2)ccc1NC(=O)C(=O)O` as the compound, how does the pIC50 (Lactate dehydrogenase) read?
A: 4.06

Q: And the pIC50 (Malate dehydrogenase)?
A: 4.32

Q: And the pIC50 [1]?
A: < 3.63

Q: What about the pIC50 [2] of the same compound?
A: 4.19

Q: With `COc1ccc(CNC(=O)c2cc(=O)c3c(O)cc(OCCc4ccc(NC(=O)C(=O)O)c(C#N)c4)cc3o2)cc1` as the compound, how does the pIC50 [3] read?
A: < 3.75

Q: And the Ratio IC50 [4]?
A: 22

Q: What about the pIC50 (Lactate dehydrogenase) of the same compound?
A: 5.08

Q: What about the pIC50 (Malate dehydrogenase) of the same compound?
A: 4.06

Q: And the pIC50 [1]?
A: 4.96

Q: And the pIC50 [2]?
A: 5.23

Q: For `N#Cc1cc(CCOc2cc(O)c3c(=O)cc(C(=O)O)oc3c2)ccc1NC(=O)C(=O)O`, which IC50 [3] is on record?
A: Not Active

Q: And the IC50 (Lactate dehydrogenase)?
A: Not Active

Q: And the IC50 (Malate dehydrogenase)?
A: Not Active

Q: And the pIC50 [1]?
A: 4.87

Q: And the pIC50 [2]?
A: 4.77

Q: With `COc1ccc(CNC(=O)c2cc(=O)c3c(O)cc(OCCc4ccc(NC(=O)C(=O)O)cc4)cc3o2)cc1` as the compound, how does the pIC50 [3] read?
A: < 3.73

Q: And the Ratio IC50 [4]?
A: 59

Q: What about the pIC50 (Lactate dehydrogenase) of the same compound?
A: 5.50

Q: What about the pIC50 (Malate dehydrogenase) of the same compound?
A: 5.17

Q: What about the pIC50 [1] of the same compound?
A: 5.31

Q: And the pIC50 [2]?
A: 5.57

Q: With `Cc1cc2c(C(C)C)c(O)c(O)c(C=O)c2c(O)c1-c1c(C)cc2c(C(C)C)c(O)c(O)c(C=O)c2c1O` [GOSSYPOL] as the compound, how does the pIC50 [3] read?
A: 5.02

Q: And the pIC50 (Lactate dehydrogenase)?
A: 5.58

Q: And the pIC50 (Malate dehydrogenase)?
A: 5.69

Q: What about the pIC50 [1] of the same compound?
A: 5.24

Q: And the pIC50 [2]?
A: 5.55

Q: With `COc1ccc(CNC(=O)c2cc(=O)c3c(O)cc(OCCc4ccc(NC(=O)C(=O)O)c(OC)c4)cc3o2)cc1` as the compound, how does the pIC50 [3] read?
A: 4.94

Q: What about the pIC50 (Lactate dehydrogenase) of the same compound?
A: 5.76

Q: What about the pIC50 (Malate dehydrogenase) of the same compound?
A: 5.58

Q: What about the pIC50 [1] of the same compound?
A: 5.20

Q: What about the pIC50 [2] of the same compound?
A: 6.41

Q: With `NC(=O)C(=O)O` [OXAMATE] as the compound, how does the pIC50 (Lactate dehydrogenase) read?
A: 4.03

Q: What about the pIC50 (Malate dehydrogenase) of the same compound?
A: < 2.70

Q: What about the pIC50 [1] of the same compound?
A: < 2.70

Q: And the pIC50 [2]?
A: < 2.70

Q: With `COc1cc(CCOc2cc(O)c3c(=O)cc(C(=O)O)oc3c2)ccc1NC(=O)C(=O)O` as the compound, how does the pIC50 (Lactate dehydrogenase) read?
A: 3.72

Q: And the pIC50 (Malate dehydrogenase)?
A: < 3.65

Q: And the IC50 [1]?
A: Not Active

Q: What about the pIC50 [2] of the same compound?
A: < 3.65
